Experimental data as given in ChEMBL document CHEMBL1146374, “Clubbed triazoles: a novel approach to antitubercular drugs” (Eur J Med Chem, 2007).
In brackets after ≈: the same amount, converted by molar mass.

Columns and labels:
[1] = test system: Mycobacterium tuberculosis; assay: (§1) Antituberculosis activity against Mycobacterium tuberculosis H37Rv by Microplate Alamar Blue Assay; assay type: functional
Method in brief: (§2)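 MIC against M. tuberculosis H37Rv (ATCC 27294) in BACTEC 12B medium by broth microdilution (MABA). Primary actives were retested at lower concentrations. MIC is the lowest concentration giving a […] fluorescence reduction versus controls. Fluorescent compounds were run in the BACTEC 460 radiometric system. Rifampin was the reference.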

[2] = Cytotoxicity against Vero-C1008 cells at 6.25 to 50 ug/ml; assay type: cell-based; conditions: chlorocebus sabaeus
Method in brief: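 Vero-C-1008 cells were exposed to compounds at several concentrations across 6.25–50 µg/ml. Cytotoxicity was read out by neutral red uptake.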

[3] = test system: Escherichia coli; assay: Antibacterial activity against Escherichia coli at 50 to 100 uM after 24 hrs by well diffusion method; assay type: functional
Method in brief: (§3)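 Agar well diffusion: nutrient agar plates with 10 mm wells cut by sterile cork borer; 24-h subcultured bacteria swabbed onto the plates from nutrient broth. Compounds were dissolved in chloroform and added to wells at […]. Gentamycin served as the standard antibiotic.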

[4] = test system: Salmonella typhi; assay: Antibacterial activity against Salmonella typhi at 50 to 100 uM after 24 hrs by well diffusion method; assay type: functional, Salmonella enterica subsp. enterica serovar Typhi
Method in brief: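 Agar well diffusion on nutrient agar plates; wells cut with a 10 mm sterile cork borer. Plates swabbed with 24-h subcultured bacteria from nutrient broth. Compounds dissolved in chloroform and added to wells at a range of concentrations. Gentamycin was the standard.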

[5] = test system: Pseudomonas aeruginosa; assay: Antibacterial activity against Pseudomonas aeruginosa at 50 to 100 uM after 24 hrs by well diffusion method; assay type: functional; method in brief: as §3
[6] = test system: Staphylococcus aureus; assay: Antibacterial activity against Staphylococcus aureus at 50 to 100 uM after 24 hrs by well diffusion method; assay type: functional; method in brief: as §3
[7] = test system: Mycobacterium tuberculosis; assay: Growth inhibition of Mycobacterium tuberculosis H37Rv at 6.25 ug/ml by Microplate Alamar Blue Assay; assay type: functional; conditions: read-out: GI
Method in brief: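 Primary single-concentration screen against M. tuberculosis H37Rv (ATCC 27294) in BACTEC 12B medium by MABA broth microdilution, read as % inhibition. Compounds that fluoresce were tested in the BACTEC 460 radiometric system. More than 95% inhibition was the activity cutoff.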

[8] = test system: Mycobacterium tuberculosis; assay: as §1; assay type: functional; method in brief: as §2; remark: listed apart in the source

| Compound | MIC [1] | Activity [2] | zone of inhibition [3] | Inhibition [4] | zone of inhibition [5] | zone of inhibition [6] | inhibition of growth at 6.25 µg/mL [7] | MIC [8] |
| --- | --- | --- | --- | --- | --- | --- | --- | --- |
| O=C(O)CCNc1nc(Cc2nnc(SCC(=O)NNC(=O)CCl)n2NC(=O)c2ccccc2)cs1 | < 6.25 µg/mL | Non-toxic |  |  |  |  |  |  |
| COC(=O)CSc1nnc(Cc2csc(NCCC(=O)O)n2)n1NC(=O)c1ccccc1 | < 6.25 µg/mL | Non-toxic | 12 mm | 12% | 18 mm | 16 mm |  |  |
| O=C(CCl)NNC(=O)CSc1nnc(Cc2csc(NC(=O)c3ccccc3)n2)n1NC(=O)c1ccccc1 | < 6.25 µg/mL | Non-toxic |  |  |  |  |  |  |
| O=C(O)CCNc1nc(Cc2nnc(SCC(=O)NNC(=O)c3ccccc3)n2NC(=O)c2ccccc2)cs1 | < 6.25 µg/mL | Non-toxic |  |  |  |  |  |  |
| O=C(CCl)NNC(=O)CSc1nnc(Cc2csc(NC(=O)CCl)n2)n1NC(=O)c1ccccc1 | < 6.25 µg/mL | Non-toxic |  |  |  |  |  |  |
| Nn1c(S)nnc1CSc1nnc(Cc2csc(NC(=O)CCl)n2)n1NC(=O)c1ccccc1 | < 6.25 µg/mL | Non-toxic | 10 mm | 14% | 10 mm | 12 mm |  |  |
| Nn1c(S)nnc1Cc1csc(NC(=O)CCl)n1 | < 6.25 µg/mL | Non-toxic | 14 mm | 12% | 17 mm | 18 mm |  |  |
| Nn1c(S)nnc1CSc1nnc(Cc2csc(NC(=O)c3ccccc3)n2)n1NC(=O)c1ccccc1 | < 6.25 µg/mL | Non-toxic | 18 mm | 14% | 18 mm | 12 mm |  |  |
| Nn1c(S)nnc1CSc1nnc(Cc2csc(NCCC(=O)O)n2)n1NC(=O)c1ccccc1 | < 6.25 µg/mL | Non-toxic | 18 mm | 12% | 11 mm | 14 mm |  |  |
| CC(=O)Nc1nc(Cc2nnc(SCC(=O)NNC(=O)c3ccccc3)n2NC(=O)c2ccccc2)cs1 | < 6.25 µg/mL | Non-toxic |  |  |  |  |  |  |
| O=C(CCl)Nc1nc(Cc2nnc(S)n2NC(=O)c2ccccc2)cs1 | < 6.25 µg/mL | Non-toxic | 18 mm | 14% | 20 mm | 20 mm |  |  |
| COC(=O)CSc1nnc(Cc2csc(NC(=O)CCl)n2)n1NC(=O)c1ccccc1 | < 6.25 µg/mL | Non-toxic | 20 mm | 18% | 22 mm | 24 mm |  |  |
| CC(=O)Nc1nc(Cc2nnc(SCC(=O)N/N=C/c3ccccc3)n2NC(=O)c2ccccc2)cs1 | < 6.25 µg/mL | Non-toxic |  |  |  |  | 96% | 1.56 µM (≈ 0.834 µg/mL) |
| O=C(O)CCNc1nc(Cc2nnc(SCSc3nnc(Cc4csc(NCCC(=O)O)n4)n3NC(=O)c3ccccc3)n2NC(=O)c2ccccc2)cs1 | < 6.25 µg/mL | Non-toxic | 10 mm | 12% | 16 mm | 18 mm |  |  |
| O=C(CCl)Nc1nc(Cc2nnc(SCSc3nnc(Cc4csc(NC(=O)CCl)n4)n3NC(=O)c3ccccc3)n2NC(=O)c2ccccc2)cs1 | < 6.25 µg/mL | Non-toxic | 20 mm | 16% | 22 mm | 22 mm |  |  |
| CC(=O)NNC(=O)CSc1nnc(Cc2csc(NC(=O)c3ccccc3)n2)n1NC(=O)c1ccccc1 | < 6.25 µg/mL | Non-toxic |  |  |  |  |  |  |
| COC(=O)CSc1nnc(Cc2csc(NC(=O)c3ccccc3)n2)n1NC(=O)c1ccccc1 | < 6.25 µg/mL | Non-toxic | 20 mm | 20% | 22 mm | 22 mm |  |  |
| N#CCSc1nnc(Cc2csc(NCCC(=O)O)n2)n1NC(=O)c1ccccc1 | < 6.25 µg/mL | Non-toxic | 20 mm | 20% | 24 mm | 26 mm |  |  |
| CO[C@H]1/C=C/O[C@@]2(C)Oc3c(C)c(O)c4c(O)c(c(/C=N/N5CCN(C)CC5)c(O)c4c3C2=O)NC(=O)/C(C)=C\C=C\[C@H](C)[C@H](O)[C@@H](C)[C@@H](O)[C@@H](C)[C@H](OC(C)=O)[C@@H]1C [RIFAMPIN] | 15 µg/mL (≈ 18.2 µM) |  |  |  |  |  | 97% |  |
| Nn1c(S)nnc1Cc1csc(NC(=O)c2ccccc2)n1 | < 6.25 µg/mL | Non-toxic | 18 mm | 14% | 20 mm | 22 mm |  |  |
